Laboratory results: ChEMBL document CHEMBL4043099, “Synthesis and biological activity of cyclolinopeptide A analogues modified with γ4-bis(homo-phenylalanine)” (Bioorg Med Chem, 2017)
Calls of active or inactive are those of the source. No cut-off for these calls is given here. Where a SMILES comes first, the peptide text is derived from it.

Tests used:
PBMC [1] = assay: Anti-inflammatory activity in human PBMC assessed as inhibition of LPS-induced TNFalpha production at 10 ug/ml after overnight incubation by immunoassay; assay type: functional
Outline: (§1)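 Diluted venous blood from a single donor (10× in RPMI-1640), 1 mL cultures, stimulated with 1 µg/mL LPS from E. coli O:111:B4. Peptides added at 1 and 10 µg/mL from DMSO stock (5 mg/200 µL) diluted in RPMI-1640. DMSO dilutions served as 100% controls. Overnight incubation, then supernatants frozen at -20 C and TNF-α measured by ELISA.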

PBMC [2] = assay: Immunosuppressive activity in human PBMC assessed as inhibition of PHA-induced cell proliferation at 1 to 100 ug/ml after 4 days by MTT assay; assay type: functional, cell-based
Outline: (§2)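 PBMC (2×10^5 cells/well) in supplemented RPMI-1640, stimulated with 5 µg/mL PHA, with peptide at 1, 10 or 100 µg/mL. DMSO dilutions as control; no-PHA wells as baseline. Proliferation read by MTT after 4 days of incubation. Data given as mean OD of quadruplicate wells ± SE.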

PBMC [3] = assay: Cytotoxicity against human PBMC assessed as reduction in cell viability at 1 to 100 ug/ml after 24 hrs by MTT assay; assay type: cell-based
Outline: (§3)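 Single-donor PBMC isolated on LSM, resuspended in RPMI-1640 with 10% FCS, L-glutamine, pyruvate, 2-mercaptoethanol and antibiotics. Cells plated at 3×10^5 per well and cultured 24 h with peptide at 1, 10 or 100 µg/mL. Survival read by MTT and expressed as % viable cells versus matched DMSO controls.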

HT-29 = assay: Cytotoxicity against human HT-29 cells at 12 ug/ml; assay type: functional, cell-based
A-431 = assay: Cytotoxicity against human A431 cells at 6 ug/ml; assay type: functional, cell-based
PBMC [4] = assay: Immunosuppressive activity in human PBMC assessed as inhibition of PHA-induced cell proliferation at 10 ug/ml after 4 days by MTT assay; assay type: functional, cell-based; outline: as §2
PBMC [5] = assay: Cytotoxicity against human PBMC assessed as reduction in cell viability at 100 ug/ml after 24 hrs by MTT assay; assay type: cell-based; outline: as §3
PBMC [6] = assay: Immunosuppressive activity in human PBMC assessed as inhibition of PHA-induced proliferation after 4 days by MTT assay; assay type: functional, cell-based; outline: as §2
PBMC [7] = assay: Anti-inflammatory activity in human PBMC assessed as inhibition of LPS-induced TNFalpha production at 1 to 10 ug/ml after overnight incubation by immunoassay; assay type: functional, cell-based; outline: as §1

Row | SMILES | inhibition at 10 µg/mL (PBMC [1]) [%] | Activity (PBMC [2]) | Activity (PBMC [3]) | inhibition (PBMC [1]) | Activity (PBMC [4]) | Activity (PBMC [6]) | further results
1 | CC[C@H](C)[C@H](N)C(=O)N[C@H](C(=O)N[C@@H](CC(C)C)C(=O)N[C@H](C(=O)N1CCC[C@H]1C(=O)N1CCC[C@H]1C(=O)N[C@@H](Cc1ccccc1)C(=O)N[C@H](CCC(=O)N[C@@H](CC(C)C)C(=O)O)Cc1ccccc1)C(C)C)[C@@H](C)CC | 45 | inactive | Non-Toxic |  |  |  | 
2 | CC[C@H](C)[C@H](N)C(=O)N[C@H](C(=O)N[C@@H](CC(C)C)C(=O)N[C@H](C(=O)N1CCC[C@H]1C(=O)N1CCC[C@H]1C(=O)N[C@@H](CCC(=O)N[C@@H](Cc1ccccc1)C(=O)N[C@@H](CC(C)C)C(=O)O)Cc1ccccc1)C(C)C)[C@@H](C)CC |  | inactive | Non-Toxic | inactive |  |  | 
3 | CC[C@H](C)[C@@H]1NC(=O)[C@H](CC(C)C)NC(=O)[C@H](Cc2ccccc2)NC(=O)[C@H](Cc2ccccc2)NC(=O)[C@@H]2CCCN2C(=O)[C@@H]2CCCN2C(=O)[C@H](C(C)C)NC(=O)[C@H](CC(C)C)NC(=O)[C@H]([C@@H](C)CC)NC1=O (cyclo(FFLIILVPP)) |  |  |  |  |  |  | Activity (HT-29): inactive; Activity (A-431): inactive
4 | CC[C@H](C)[C@H](N)C(=O)N[C@H](C(=O)N[C@@H](CC(C)C)C(=O)N[C@H](C(=O)N1CCC[C@H]1C(=O)N1CCC[C@H]1C(=O)N[C@H](CCC(=O)N[C@H](CCC(=O)N[C@@H](CC(C)C)C(=O)O)Cc1ccccc1)Cc1ccccc1)C(C)C)[C@@H](C)CC | 45 | inactive | Non-Toxic |  |  |  | 
5 | CC[C@H](C)[C@H](N)C(=O)N[C@H](C(=O)N[C@@H](CC(C)C)C(=O)N[C@H](C(=O)N1CCC[C@H]1C(=O)N1CCC[C@H]1C(=O)N[C@@H](Cc1ccccc1)C(=O)N[C@@H](CCC(=O)N[C@@H](CC(C)C)C(=O)O)Cc1ccccc1)C(C)C)[C@@H](C)CC | 45 | inactive | Non-Toxic |  |  |  | 
6 | CC[C@H](C)[C@@H]1NC(=O)[C@H](CC(C)C)NC(=O)CC[C@@H](Cc2ccccc2)NC(=O)[C@H](Cc2ccccc2)NC(=O)[C@@H]2CCCN2C(=O)[C@@H]2CCCN2C(=O)[C@H](C(C)C)NC(=O)[C@H](CC(C)C)NC(=O)[C@H]([C@@H](C)CC)NC1=O |  |  |  | Active | Active | Dose-dependent effect | Activity (PBMC [5]): Toxic
7 | CC[C@H](C)[C@@H]1NC(=O)[C@H](CC(C)C)NC(=O)[C@H](Cc2ccccc2)NC(=O)CC[C@@H](Cc2ccccc2)NC(=O)[C@@H]2CCCN2C(=O)[C@@H]2CCCN2C(=O)[C@H](C(C)C)NC(=O)[C@H](CC(C)C)NC(=O)[C@H]([C@@H](C)CC)NC1=O |  |  |  | Active | Active | Dose-dependent effect | Activity (PBMC [5]): Toxic
8 | CC[C@H](C)[C@@H]1NC(=O)[C@H](CC(C)C)NC(=O)CC[C@H](Cc2ccccc2)NC(=O)[C@H](Cc2ccccc2)NC(=O)[C@@H]2CCCN2C(=O)[C@@H]2CCCN2C(=O)[C@H](C(C)C)NC(=O)[C@H](CC(C)C)NC(=O)[C@H]([C@@H](C)CC)NC1=O |  |  |  | Active | Active | Dose-dependent effect | 
9 | CC[C@H](C)[C@H](N)C(=O)N[C@H](C(=O)N[C@@H](CC(C)C)C(=O)N[C@H](C(=O)N1CCC[C@H]1C(=O)N1CCC[C@H]1C(=O)N[C@@H](CCC(=O)N[C@@H](CCC(=O)N[C@@H](CC(C)C)C(=O)O)Cc1ccccc1)Cc1ccccc1)C(C)C)[C@@H](C)CC | 45 | inactive | Non-Toxic |  |  |  | 
10 | CC[C@H](C)[C@H](N)C(=O)N[C@H](C(=O)N[C@@H](CC(C)C)C(=O)N[C@H](C(=O)N1CCC[C@H]1C(=O)N1CCC[C@H]1C(=O)N[C@H](CCC(=O)N[C@@H](CCC(=O)N[C@@H](CC(C)C)C(=O)O)Cc1ccccc1)Cc1ccccc1)C(C)C)[C@@H](C)CC | 45 | inactive | Non-Toxic |  |  |  | 
11 | CC[C@H](C)[C@@H]1NC(=O)[C@H](CC(C)C)NC(=O)CC[C@H](Cc2ccccc2)NC(=O)CC[C@H](Cc2ccccc2)NC(=O)[C@@H]2CCCN2C(=O)[C@@H]2CCCN2C(=O)[C@H](C(C)C)NC(=O)[C@H](CC(C)C)NC(=O)[C@H]([C@@H](C)CC)NC1=O |  |  |  | Active | Active | Dose-dependent effect | inhibition (PBMC [7]): Active
12 | CC[C@H](C)[C@@H]1NC(=O)[C@H](CC(C)C)NC(=O)CC[C@@H](Cc2ccccc2)NC(=O)CC[C@H](Cc2ccccc2)NC(=O)[C@@H]2CCCN2C(=O)[C@@H]2CCCN2C(=O)[C@H](C(C)C)NC(=O)[C@H](CC(C)C)NC(=O)[C@H]([C@@H](C)CC)NC1=O |  |  |  | Active | Active | Dose-dependent effect | 
13 | CC[C@H](C)[C@@H]1NC(=O)[C@H](CC(C)C)NC(=O)CC[C@@H](Cc2ccccc2)NC(=O)CC[C@@H](Cc2ccccc2)NC(=O)[C@@H]2CCCN2C(=O)[C@@H]2CCCN2C(=O)[C@H](C(C)C)NC(=O)[C@H](CC(C)C)NC(=O)[C@H]([C@@H](C)CC)NC1=O |  |  |  | Active | Active | Dose-dependent effect | Activity (PBMC [5]): Toxic
14 | CC[C@H](C)[C@@H]1NC(=O)[C@H](CC(C)C)NC(=O)CC[C@H](Cc2ccccc2)NC(=O)CC[C@@H](Cc2ccccc2)NC(=O)[C@@H]2CCCN2C(=O)[C@@H]2CCCN2C(=O)[C@H](C(C)C)NC(=O)[C@H](CC(C)C)NC(=O)[C@H]([C@@H](C)CC)NC1=O |  |  |  | Active | Active | Dose-dependent effect | 
15 | CC[C@H](C)[C@H](N)C(=O)N[C@H](C(=O)N[C@@H](CC(C)C)C(=O)N[C@H](C(=O)N1CCC[C@H]1C(=O)N1CCC[C@H]1C(=O)N[C@@H](CCC(=O)N[C@H](CCC(=O)N[C@@H](CC(C)C)C(=O)O)Cc1ccccc1)Cc1ccccc1)C(C)C)[C@@H](C)CC | 45 | inactive | Non-Toxic |  |  |  | 
16 | CC[C@H](C)[C@H](N)C(=O)N[C@H](C(=O)N[C@@H](CC(C)C)C(=O)N[C@H](C(=O)N1CCC[C@H]1C(=O)N1CCC[C@H]1C(=O)N[C@H](CCC(=O)N[C@@H](Cc1ccccc1)C(=O)N[C@@H](CC(C)C)C(=O)O)Cc1ccccc1)C(C)C)[C@@H](C)CC | 45 | inactive | Non-Toxic |  |  |  | 
